Reference: ChEMBL document CHEMBL3352573 (Bioorg Med Chem, 2014)

Tests used:
[1] = Retention time of the compound by reverse-phase HPLC method; assay type: physicochemical
Procedure, shortened: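 Analytical reverse-phase HPLC on a C18 column (Jupiter 5U C18 300A), 10–40% acetonitrile with 0.1% TFA linear over 30 min at 1 mL/min, UV detection at 220 and 280 nm.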

Melanocortin receptor 4 = Melanocortin receptor 4 (Homo sapiens, UniProt P32245); assay: Displacement of Eu-DTPA-NDP-a-MSH chelate from human melanocortin-4 receptor expressed in HEK293 cells after 1 hr by competitive DELFIA assay; assay type: cell-based
Procedure, shortened: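 HEK293 cells stably carrying hMC4R (pcDNA3.1) were grown in DMEM plus 10% FBS, seeded at 12,000 cells/well and cultured 3 days. Whole cells were competed with unlabeled ligand against 10 nM (final) Eu-DTPA-NDP-α-MSH in binding medium (DMEM, 1 mM 1,10-phenanthroline, bacitracin, leupeptin, 0.3% BSA) for 1 h at 37 °C, in quadruplicate. EC50 and Hill slope came from variable-slope sigmoidal fits.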

Chain of Melanocortin receptor 4 (P32245 whole entry): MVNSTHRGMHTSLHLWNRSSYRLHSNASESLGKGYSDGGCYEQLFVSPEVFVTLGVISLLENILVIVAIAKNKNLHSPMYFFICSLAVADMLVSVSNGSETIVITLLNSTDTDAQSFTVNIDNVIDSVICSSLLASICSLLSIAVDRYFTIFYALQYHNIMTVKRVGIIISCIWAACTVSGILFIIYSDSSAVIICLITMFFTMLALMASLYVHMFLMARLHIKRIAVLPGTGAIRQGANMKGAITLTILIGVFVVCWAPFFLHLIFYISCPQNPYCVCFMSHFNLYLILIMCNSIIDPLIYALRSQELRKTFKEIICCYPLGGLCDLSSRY

Row | SMILES | Retention_time [1] | EC50 (Melanocortin receptor 4)
1 | CCCC[C@H](NC(=O)CNC(=O)[C@@H]1CCCN1C(=O)CNC(=O)[C@@H]1CCCN1C(=O)CNC(=O)[C@@H]1CCCN1C(=O)CNC(=O)[C@@H]1CCCN1C(=O)CNC(=O)[C@@H]1CCCN1C(=O)CNC(=O)[C@@H]1CCCN1C(C)=O)C(=O)N[C@H]1CC(=O)NCCCC[C@@H](C(N)=O)NC(=O)[C@H](Cc2c[nH]c3ccccc23)NC(=O)[C@H](CCCNC(=N)N)NC(=O)[C@@H](Cc2ccc3ccccc3c2)NC(=O)[C@H](Cc2cnc[nH]2)NC1=O | 11.9 min | –
2 | CCCC[C@H](NC(=O)CNC(=O)[C@@H]1CCCN1C(=O)CNC(=O)[C@@H]1CCCN1C(=O)CNC(=O)[C@@H]1CCCN1C(=O)CNC(=O)[C@@H]1CCCN1C(=O)CNC(=O)[C@@H]1CCCN1C(=O)CNC(=O)[C@@H]1CCCN1C(=O)CNC(=O)[C@@H]1CCCN1C(=O)CNC(=O)[C@@H]1CCCN1C(=O)CNC(=O)[C@@H]1CCCN1C(C)=O)C(=O)N[C@H]1CC(=O)NCCCC[C@@H](C(N)=O)NC(=O)[C@H](Cc2c[nH]c3ccccc23)NC(=O)[C@H](CCCNC(=N)N)NC(=O)[C@@H](Cc2ccc3ccccc3c2)NC(=O)[C@H](Cc2cnc[nH]2)NC1=O | 11.9 min | –
3 | CCCC[C@H](NC(=O)CNC(=O)[C@@H]1CCCN1C(=O)CNC(=O)[C@@H]1CCCN1C(=O)CNC(=O)[C@@H]1CCCN1C(=O)CNC(=O)[C@@H]1CCCN1C(=O)CNC(=O)[C@@H]1CCCN1C(=O)CNC(=O)[C@@H]1CCCN1C(=O)CNC(=O)[C@@H]1CCCN1C(=O)CNC(=O)[C@@H]1CCCN1C(=O)CNC(=O)[C@@H]1CCCN1C(=O)CNC(=O)[C@@H]1CCCN1C(=O)CNC(=O)[C@@H]1CCCN1C(=O)CNC(=O)[C@@H]1CCCN1C(C)=O)C(=O)N[C@H]1CC(=O)NCCCC[C@@H](C(N)=O)NC(=O)[C@H](Cc2c[nH]c3ccccc23)NC(=O)[C@H](CCCNC(=N)N)NC(=O)[C@@H](Cc2ccc3ccccc3c2)NC(=O)[C@H](Cc2cnc[nH]2)NC1=O | 11.9 min | –
4 | CCCC[C@H](NC(=O)COCC(=O)NCCCOCCOCCOCCCNC(=O)CNC(=O)[C@@H]1CCCN1C(=O)CNC(=O)[C@@H]1CCCN1C(=O)CNC(=O)[C@@H]1CCCN1C(=O)COCC(=O)NCCCOCCOCCOCCCNC(C)=O)C(=O)N[C@H]1CC(=O)NCCCC[C@@H](C(N)=O)NC(=O)[C@H](Cc2c[nH]c3ccccc23)NC(=O)[C@H](CCCNC(=N)N)NC(=O)[C@@H](Cc2ccc3ccccc3c2)NC(=O)[C@H](Cc2cnc[nH]2)NC1=O | 12.3 min | –
5 | CCCC[C@H](NC(=O)COCC(=O)NCCCOCCOCCOCCCNC(C)=O)C(=O)N[C@H]1CC(=O)NCCCC[C@@H](C(N)=O)NC(=O)[C@H](Cc2c[nH]c3ccccc23)NC(=O)[C@H](CCCNC(=N)N)NC(=O)[C@@H](Cc2ccc3ccccc3c2)NC(=O)[C@H](Cc2cnc[nH]2)NC1=O | 12.5 min | –
6 | CCCC[C@H](NC(=O)COCC(=O)NCCCOCCOCCOCCCNC(=O)COCC(=O)NCCCOCCOCCOCCCNC(C)=O)C(=O)N[C@H]1CC(=O)NCCCC[C@@H](C(N)=O)NC(=O)[C@H](Cc2c[nH]c3ccccc23)NC(=O)[C@H](CCCNC(=N)N)NC(=O)[C@@H](Cc2ccc3ccccc3c2)NC(=O)[C@H](Cc2cnc[nH]2)NC1=O | 12.5 min | –
7 | CCCC[C@H](NC(C)=O)C(=O)N[C@H]1CC(=O)NCCCC[C@@H](C(=O)N2CCC[C@H]2C(=O)NCC(=O)N2CCC[C@H]2C(=O)NCC(=O)N2CCC[C@H]2C(=O)NCC(=O)N2CCC[C@H]2C(=O)NCC(=O)N2CCC[C@H]2C(=O)NCC(=O)N2CCC[C@H]2C(=O)NCC(=O)N2CCC[C@H]2C(=O)NCC(=O)N2CCC[C@H]2C(=O)NCC(=O)N2CCC[C@H]2C(=O)NCC(=O)N[C@@H](CCCC)C(=O)N[C@H]2CC(=O)NCCCC[C@@H](C(N)=O)NC(=O)[C@H](Cc3c[nH]c4ccccc34)NC(=O)[C@H](CCCNC(=N)N)NC(=O)[C@@H](Cc3ccc4ccccc4c3)NC(=O)[C@H](Cc3cnc[nH]3)NC2=O)NC(=O)[C@H](Cc2c[nH]c3ccccc23)NC(=O)[C@H](CCCNC(=N)N)NC(=O)[C@@H](Cc2ccc3ccccc3c2)NC(=O)[C@H](Cc2cnc[nH]2)NC1=O | 13.2 min | –
8 | CCCC[C@H](NC(C)=O)C(=O)N[C@H]1CC(=O)NCCCC[C@@H](C(=O)N2CCC[C@H]2C(=O)NCC(=O)N2CCC[C@H]2C(=O)NCC(=O)N2CCC[C@H]2C(=O)NCC(=O)N2CCC[C@H]2C(=O)NCC(=O)N2CCC[C@H]2C(=O)NCC(=O)N2CCC[C@H]2C(=O)NCC(=O)N2CCC[C@H]2C(=O)NCC(=O)N2CCC[C@H]2C(=O)NCC(=O)N2CCC[C@H]2C(=O)NCC(=O)N2CCC[C@H]2C(=O)NCC(=O)N2CCC[C@H]2C(=O)NCC(=O)N2CCC[C@H]2C(=O)NCC(=O)N[C@@H](CCCC)C(=O)N[C@H]2CC(=O)NCCCC[C@@H](C(N)=O)NC(=O)[C@H](Cc3c[nH]c4ccccc34)NC(=O)[C@H](CCCNC(=N)N)NC(=O)[C@@H](Cc3ccc4ccccc4c3)NC(=O)[C@H](Cc3cnc[nH]3)NC2=O)NC(=O)[C@H](Cc2c[nH]c3ccccc23)NC(=O)[C@H](CCCNC(=N)N)NC(=O)[C@@H](Cc2ccc3ccccc3c2)NC(=O)[C@H](Cc2cnc[nH]2)NC1=O | 13.1 min | –
9 | CCCC[C@H](NC(C)=O)C(=O)N[C@H]1CC(=O)NCCCC[C@@H](C(=O)NCCCOCCOCCOCCCNC(=O)COCC(=O)N2CCC[C@H]2C(=O)NCC(=O)N2CCC[C@H]2C(=O)NCC(=O)N2CCC[C@H]2C(=O)NCC(=O)NCCCOCCOCCOCCCNC(=O)COCC(=O)N[C@@H](CCCC)C(=O)N[C@H]2CC(=O)NCCCC[C@@H](C(N)=O)NC(=O)[C@H](Cc3c[nH]c4ccccc34)NC(=O)[C@H](CCCNC(=N)N)NC(=O)[C@@H](Cc3ccc4ccccc4c3)NC(=O)[C@H](Cc3cnc[nH]3)NC2=O)NC(=O)[C@H](Cc2c[nH]c3ccccc23)NC(=O)[C@H](CCCNC(=N)N)NC(=O)[C@@H](Cc2ccc3ccccc3c2)NC(=O)[C@H](Cc2cnc[nH]2)NC1=O | 13.6 min | –
10 | CCCC[C@H](NC(C)=O)C(=O)N[C@H]1CC(=O)NCCCC[C@@H](C(=O)NCCCOCCOCCOCCCNC(=O)COCC(=O)N[C@@H](CCCC)C(=O)N[C@H]2CC(=O)NCCCC[C@@H](C(N)=O)NC(=O)[C@H](Cc3c[nH]c4ccccc34)NC(=O)[C@H](CCCNC(=N)N)NC(=O)[C@@H](Cc3ccc4ccccc4c3)NC(=O)[C@H](Cc3cnc[nH]3)NC2=O)NC(=O)[C@H](Cc2c[nH]c3ccccc23)NC(=O)[C@H](CCCNC(=N)N)NC(=O)[C@@H](Cc2ccc3ccccc3c2)NC(=O)[C@H](Cc2cnc[nH]2)NC1=O | 14 min | –
11 | CCCC[C@H](NC(C)=O)C(=O)N[C@H]1CC(=O)NCCCC[C@@H](C(=O)NCCCOCCOCCOCCCNC(=O)COCC(=O)NCCCOCCOCCOCCCNC(=O)COCC(=O)N[C@@H](CCCC)C(=O)N[C@H]2CC(=O)NCCCC[C@@H](C(N)=O)NC(=O)[C@H](Cc3c[nH]c4ccccc34)NC(=O)[C@H](CCCNC(=N)N)NC(=O)[C@@H](Cc3ccc4ccccc4c3)NC(=O)[C@H](Cc3cnc[nH]3)NC2=O)NC(=O)[C@H](Cc2c[nH]c3ccccc23)NC(=O)[C@H](CCCNC(=N)N)NC(=O)[C@@H](Cc2ccc3ccccc3c2)NC(=O)[C@H](Cc2cnc[nH]2)NC1=O | 13.9 min | –
12 | CCCC[C@H](NC(=O)CNC(=O)[C@@H]1CCCN1C(=O)CNC(=O)[C@@H]1CCCN1C(=O)CNC(=O)[C@@H]1CCCN1C(=O)CNC(=O)[C@@H]1CCCN1C(=O)CNC(=O)[C@@H]1CCCN1C(=O)CNC(=O)[C@@H]1CCCN1C(=O)[C@H](Cc1c[nH]c2ccccc12)NC(=O)[C@H](CCCNC(=N)N)NC(=O)[C@@H](Cc1ccccc1)NC(=O)[C@H](Cc1cnc[nH]1)NC(=O)[C@H](CCC(=O)O)NC(=O)[C@H](CCCC)NC(=O)[C@H](CO)NC(C)=O)C(=O)N[C@H]1CC(=O)NCCCC[C@@H](C(N)=O)NC(=O)[C@H](Cc2c[nH]c3ccccc23)NC(=O)[C@H](CCCNC(=N)N)NC(=O)[C@@H](Cc2ccc3ccccc3c2)NC(=O)[C@H](Cc2cnc[nH]2)NC1=O | 12 min | 4.1 nM
13 | CCCC[C@H](NC(=O)CNC(=O)[C@@H]1CCCN1C(=O)CNC(=O)[C@@H]1CCCN1C(=O)CNC(=O)[C@@H]1CCCN1C(=O)CNC(=O)[C@@H]1CCCN1C(=O)CNC(=O)[C@@H]1CCCN1C(=O)CNC(=O)[C@@H]1CCCN1C(=O)CNC(=O)[C@@H]1CCCN1C(=O)CNC(=O)[C@@H]1CCCN1C(=O)CNC(=O)[C@@H]1CCCN1C(=O)[C@H](Cc1c[nH]c2ccccc12)NC(=O)[C@H](CCCNC(=N)N)NC(=O)[C@@H](Cc1ccccc1)NC(=O)[C@H](Cc1cnc[nH]1)NC(=O)[C@H](CCC(=O)O)NC(=O)[C@H](CCCC)NC(=O)[C@H](CO)NC(C)=O)C(=O)N[C@H]1CC(=O)NCCCC[C@@H](C(N)=O)NC(=O)[C@H](Cc2c[nH]c3ccccc23)NC(=O)[C@H](CCCNC(=N)N)NC(=O)[C@@H](Cc2ccc3ccccc3c2)NC(=O)[C@H](Cc2cnc[nH]2)NC1=O | 12 min | 2 nM
